Test results: PubChem BioAssay
Results filed as inconclusive are left out.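 How the source made its calls, unless noted: active means viability increase at or above a cutoff of the median across tested compounds plus 3 SD (cut at about 8.5% in these data, passing the limit was not always enough); inconclusive means some gains above the cutoff, reason not given; inactive means the rest.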

What was measured:
[1] = OD615 S. cerevisiae growth inhibition, permissive medium, pilot counter-assay, permissive growth control for S. cerevisiae lifespan shortening project (AID 705;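 active means growth inhibition above 25% in both replicates, a cutoff set 3 SD above the mean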); details: OD615, 24 h, at 10 µM, hits give high values
How it was run: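 assay system = Saccharomyces cerevisiae strain carrying genetically modified DeaD replicative-lifespan system | technique = absorbance (optical density) at 615 nm | buffer or medium = permissive raffinose/galactose medium | timing = cells pre-grown 4 h, then 24 h compound exposure, 30 °C humidified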

[2] = Restrictive medium S. cerevisiae growth inhibition, OD615, pilot screen of yeast lifespan reduction project, restrictive growth control (AID 706;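 active means growth inhibition above a set limit, 3 SD over mean compound inhibition, in both replicates, cut at about 43% in these data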;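 further: modified DeaD lifespan yeast strain shifted to restrictive glucose medium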); details: OD615, 48 h, at 10 µM, hits give high values
How it was run: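 System: modified S. cerevisiae. Buffer or medium: CSMM-D glucose medium. Incubation: 4 h pre-growth plus 48 h compound exposure, 30 °C. Detection: absorbance (optical density) measured at 615 nm.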

[3] = viability gain of MRP-1-high H69AR cells under doxorubicin, pilot screen, MRP-1 activator project, CellTiter-Glo, duplicate (AID 807); details: H69AR viability with doxorubicin, CellTiter-Glo luminescence; at 10 µM; hits give high values;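 further: compound pretreatment 18-22 h then 72 h combined with doxorubicin; 0% = doxorubicin alone and 100% = vehicle without doxorubicin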
[4] = growth suppression of beta-catenin knockout HCT116, pilot screen, human colon tumor cells (AID 823;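 active means cell viability at or below a set limit in both duplicate runs, the limit being the all-compound median minus 4 SD, cut at about 23% in these data, passing the limit was not always enough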;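 further: 0% = wells killed by 20 µM Hyamine and 100% = untreated DMSO cell wells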); details: CellTiter-Glo, 60 h, at 10 µM, hits give low values
[5] = growth suppression of PTEN-deleted HCT116, pilot screen, cell-based, HCT116 clonal line, CellTiter-Glo (AID 824;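 active means viability at or below 27.92% in each of two runs, the all-compound median minus 4 SD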;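 further: 0% = 20 µM Hyamine control and 100% = vehicle cell control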); details: 60 h, at 10 µM, hits give low values
[6] = RAM signaling pathway blockade in yeast – S. cerevisiae, Pdr1DBD-CYC8 efflux-inhibited sensitized strain, primary screen (AID 1298;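 active means RAM network inhibition above 8.4% in each of two replicates, 3 SD over the compound average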;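 further: 0% = DMSO untreated cells without growth and 100% = 10 µM 1-NA-PP1 full growth; higher means more yeast growth rescued from 5-FOA killing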); details: S. cerevisiae cbk1-as DSE1-URA3 strain, 5-FOA growth OD615, 2 d; at 50 µM; hits give high values
[7] = inhibitors of the yeast RAM network, pilot screen, dse1pr::URA3 reporter, 5-FOA selection (AID 869;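 active means inhibition over a set limit, the all-compound mean plus 3 SD, in both replicate runs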;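 further: 0% = DMSO wells with no growth and 100% = 10 µM 1-NA-PP1 with full growth; RAM network block rescues cells from 5-FOA so hits raise OD615 growth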); details: S. cerevisiae dse1pr::URA3 5-FOA growth, OD615, 2 d; at 10 µM; hits give high values; strain carries analog-sensitive mutant Cbk1 kinase

FC(F)(F)c1nc(N2CCN(c3ccccc3)CC2)nc2c1CCCCC2
inactive: growth inhibition [1] -16.6% | growth inhibition [2] -18.3% | viability increase [3] -0.3% | viability [4] 72.5% | viability [5] 73.4% | RAM network inhibition [6] 9.39%

CCOC(=O)N1CCC(N2C(=O)c3ccc(C(=O)Nc4ccc(F)cc4F)cc3C2=O)CC1
inactive: growth inhibition [1] -2.61% | growth inhibition [2] -7.76% | viability increase [3] -6.61% | viability [4] 91.1% | viability [5] 94.4% | RAM network inhibition [6] 4.78%

CCOc1ccc(C2Oc3nc(SC)nnc3-c3ccccc3N2C(C)=O)cc1OC (stereo not given)
inactive: growth inhibition [1] 6.18% | growth inhibition [2] 4.39% | viability increase [3] -2.28% | viability [4] 109% | viability [5] 99.8% | RAM network inhibition [6] 4.23%

CCOc1cc(-c2nc(-c3ccc(OC)cc3)no2)cc(OCC)c1OCC
inactive: growth inhibition [1] -4.43% | growth inhibition [2] -2.33% | viability increase [3] -3.25% | viability [4] 93.9% | viability [5] 89.5% | RAM network inhibition [6] 9.91%

CCCc1cc(C(=O)NCCc2ccc(OC)c(OC)c2)no1
inactive: growth inhibition [1] 1.33% | growth inhibition [2] 4.92% | viability increase [3] -1.89% | viability [4] 106% | viability [5] 97.2% | RAM network inhibition [6] 3.29%

Cc1cc2cc(CNC(=O)C3CCCC3)ccc2n1C
inactive: growth inhibition [1] -3.94% | growth inhibition [2] -10.2% | viability increase [3] 0.45% | viability [4] 103% | viability [5] 91% | RAM network inhibition [6] 2.97%

O=C(Nc1c(C(=O)Nc2ccccc2)cnn1-c1ccccc1)c1ccco1
inactive: growth inhibition [1] -3.7% | growth inhibition [2] -2.03% | viability increase [3] -4.51% | viability [4] 94.4% | viability [5] 94.3% | RAM network inhibition [6] 2.51%

COc1ccc(C(=O)c2oc3ccc(Br)cc3c2NC(C)=O)cc1
inactive: growth inhibition [1] -2.44% | growth inhibition [2] -3.18% | viability increase [3] -3.96% | viability [4] 97.7% | viability [5] 104% | RAM network inhibition [6] 1.07%

COc1ccccc1-c1cc(C(F)(F)F)nc(N2CCOCC2)n1
inactive: growth inhibition [1] -8.95% | growth inhibition [2] -13.9% | viability increase [3] -0.29% | viability [4] 78.8% | viability [5] 82.5% | RAM network inhibition [6] 7.23%

Cc1ccccc1-n1c(Cn2c(=O)sc3ccccc32)nnc1SC(C)C
inactive: growth inhibition [1] 5.19% | growth inhibition [2] 6.75% | viability increase [3] -0.49% | viability [4] 84% | viability [5] 78.4% | RAM network inhibition [6] 6.91%

Cn1c(C(C#N)/C(=N\S(=O)(=O)c2cccs2)c2ccccc2)nc2ccccc21 (stereo not given)
inactive: growth inhibition [1] -17.5% | growth inhibition [2] -19.6% | viability increase [3] -1.15% | viability [4] 95.5% | viability [5] 94.7% | RAM network inhibition [6] 6.16%

CN(C)c1nc2ccc(OCCN3CCCCC3)cc2s1
inactive: growth inhibition [1] -10.8% | growth inhibition [2] 0.795% | viability increase [3] -0.48% | viability [4] 93% | viability [5] 94.3% | RAM network inhibition [6] 4.76%

CCOC(=O)C1CCN(C(C(=O)NC2CCCCC2)c2ccc(OC)cc2)CC1 (stereo not given)
inactive: growth inhibition [1] -4.53% | growth inhibition [2] -11.7% | viability increase [3] -1.91% | viability [4] 93.2% | viability [5] 88.6% | RAM network inhibition [6] 3.74%

O=C(Cn1c(=O)oc2cc(S(=O)(=O)N3CCCCCC3)ccc21)NC1CCCCC1
inactive: growth inhibition [1] -4.92% | growth inhibition [2] -8.79% | viability increase [3] -4.28% | viability [4] 101% | viability [5] 93.8% | RAM network inhibition [6] 3.25%

COc1ccccc1OCC(O)CN1C(=O)NC(C)(C)C1=O (stereo not given)
inactive: growth inhibition [1] -7.73% | growth inhibition [2] -7.44% | viability increase [3] -0.34% | viability [4] 93.4% | viability [5] 91.6% | RAM network inhibition [6] 2.29%

CCN(CC)CCn1c(=S)[nH]c2ccccc2c1=O
inactive: growth inhibition [1] -8.59% | growth inhibition [2] 6.18% | viability increase [3] -1.56% | viability [4] 103% | viability [5] 98.1% | RAM network inhibition [6] 6.58%

O=C(CSc1nc2ccccc2o1)NCc1ccc2c(c1)OCO2
inactive: growth inhibition [1] -8.6% | growth inhibition [2] -2.3% | viability increase [3] 4.28% | viability [4] 94.8% | viability [5] 83.9% | RAM network inhibition [6] 2.68%

COC(=O)c1nnc(-c2ccccc2)c(-c2ccccc2)n1
inactive: growth inhibition [1] -20.7% | growth inhibition [2] -24.7% | viability increase [3] -1.82% | viability [4] 104% | viability [5] 99.5% | RAM network inhibition [6] 9.17%

COc1ccc(CCn2c(N)c(S(=O)(=O)c3cccs3)c3nc4ccccc4nc32)cc1OC
inactive: growth inhibition [1] -4.55% | growth inhibition [2] -27.6% | viability increase [3] -2.53% | viability [4] 91.6% | viability [5] 85.1% | RAM network inhibition [6] 8.59%

CCOC(=O)C1CCN(S(=O)(=O)C(F)(F)c2nc3ccccc3s2)CC1
inactive: growth inhibition [1] -10.6% | growth inhibition [2] -6.5% | viability increase [3] -2.27% | viability [4] 82.2% | viability [5] 87.5% | RAM network inhibition [6] 5.28%

Clc1ccc(-c2nnc(SCc3nc(-c4ccccc4)no3)o2)cc1
inactive: growth inhibition [1] -10.1% | growth inhibition [2] -9.97% | viability increase [3] -3.34% | viability [4] 99.2% | viability [5] 91.7% | RAM network inhibition [6] 4.9%

CS(=O)(=O)c1ccc2nc(NC(=O)Cc3ccccc3)sc2c1
inactive: growth inhibition [1] -10.9% | growth inhibition [2] -4.83% | viability increase [3] -4.98% | viability [4] 91.5% | viability [5] 96.3% | RAM network inhibition [6] 3.94%

Cn1c(Cn2c(=O)sc3ccccc32)nnc1SCC(=O)Nc1ccc(F)cc1
inactive: growth inhibition [1] -6.3% | growth inhibition [2] -13.1% | viability increase [3] -0.7% | viability [4] 105% | viability [5] 97.8% | RAM network inhibition [6] 5.95%

O=C(Cn1c(=O)oc2cc(S(=O)(=O)N3CCCC3)ccc21)NC1CCCc2ccccc21 (stereo not given)
inactive: growth inhibition [1] -5.83% | growth inhibition [2] -9.71% | viability increase [3] -0.88% | viability [4] 97% | viability [5] 79.4% | RAM network inhibition [6] 10.3%

CCn1c(=O)c2cc(C(=O)Nc3cc(C)on3)sc2c2ccccc21
inactive: growth inhibition [1] -16.6% | growth inhibition [2] -25.2% | viability increase [3] -6.36% | viability [4] 92.1% | viability [5] 71.5% | RAM network inhibition [6] 4.19%

COC(=O)c1cc(=O)[nH]c(SCc2cccc(C)c2)n1
inactive: growth inhibition [1] -9.72% | growth inhibition [2] -0.94% | viability increase [3] -3.27% | viability [4] 102% | viability [5] 101% | RAM network inhibition [6] 6.8%

CN1C(=O)CSc2ccc(C(=O)O)cc21
inactive: growth inhibition [1] 0.925% | growth inhibition [2] -1.22% | viability increase [3] -0.35% | viability [4] 100% | viability [5] 100% | RAM network inhibition [6] -0.62%

CCn1cc(C(=O)NC2CCCCC2)c(=O)c2cc(S(=O)(=O)N(C)C)ccc21
inactive: growth inhibition [1] -0.125% | growth inhibition [2] 2.4% | viability increase [3] -1.45% | viability [4] 102% | viability [5] 94.7% | RAM network inhibition [6] -1.57%

Cc1ccc2oc(=O)c3cnn(CC(=O)NCCc4ccsc4)c3c2c1
inactive: growth inhibition [1] 3.75% | growth inhibition [2] -1.42% | viability increase [3] -2.89% | viability [4] 90.7% | viability [5] 85.7% | RAM network inhibition [6] 3.42%

COc1ccccc1S(=O)(=O)Cc1ccc(C(=O)NCc2cccnc2)o1
inactive: growth inhibition [1] 0.915% | growth inhibition [2] -0.525% | viability increase [3] -1.11% | viability [4] 97.8% | viability [5] 94.9% | RAM network inhibition [6] 2.56%

CSc1cccc(NS(=O)(=O)c2ccc3c(c2)oc(=O)n3C)c1
inactive: growth inhibition [1] -0.15% | growth inhibition [2] 7.23% | viability increase [3] -1.75% | viability [4] 85.3% | viability [5] 81% | RAM network inhibition [6] 4.49%

Cc1onc(-c2ccccc2Cl)c1C(=O)Nc1ccc(S(=O)(=O)N2CCCC2)cc1
inactive: growth inhibition [1] 0.03% | growth inhibition [2] 9.99% | viability increase [3] -2.15% | viability [4] 86.3% | viability [5] 81.2% | inhibition [7] 1.72% | RAM network inhibition [6] 4.75%

O=C(C1CC1)N1CCc2cc(Br)cc(S(=O)(=O)N3CCN(c4ccccn4)CC3)c21
inactive: growth inhibition [1] -13.2% | growth inhibition [2] -14.6% | viability increase [3] -2.17% | viability [4] 91% | viability [5] 91.5% | inhibition [7] 1.29% | RAM network inhibition [6] 5.52%

CC(=O)OC1c2c(ccc3ccc(=O)oc23)OC(C)(C)C1OC(=O)CC(C)C (stereo not given)
inactive: growth inhibition [1] -18.4% | growth inhibition [2] -10% | viability increase [3] 1.31% | viability [4] 84.7% | viability [5] 80.8% | inhibition [7] 1.1% | RAM network inhibition [6] 10%

CCOC(=O)c1c(CN2CCCCC2)n(C)c2cc(Br)c(O)c(CN(C)C)c12
inactive: growth inhibition [1] -16.8% | growth inhibition [2] 5.7% | viability increase [3] -2.65% | viability [4] 75.7% | viability [5] 79.5% | RAM network inhibition [6] 0.94%

CC(=O)NCc1cn2c(C)csc2n1
inactive: growth inhibition [1] -16.9% | growth inhibition [2] -3.26% | viability increase [3] -3.88% | viability [4] 98.1% | viability [5] 90% | RAM network inhibition [6] 3.01%

CCOc1ccc(-n2c(SCC(N)=O)nc3c([nH]c4ccccc43)c2=O)cc1
inactive: growth inhibition [1] -16.6% | growth inhibition [2] 2.87% | viability increase [3] -2.27% | viability [4] 62.5% | viability [5] 71.4% | RAM network inhibition [6] 11.2%

CCOC(=O)N1CCN(c2nc(=S)n(-c3ccccc3)c(C)c2C(C)=O)CC1
inactive: growth inhibition [1] 14.8% | growth inhibition [2] 28.8% | viability increase [3] -1.09% | viability [4] 98.8% | viability [5] 101% | inhibition [7] 1.26% | RAM network inhibition [6] 2.67%

COc1ccc(-n2c(SCC(=O)N3CCCC3)nc3c([nH]c4ccccc43)c2=O)cc1
inactive: growth inhibition [1] -20.2% | growth inhibition [2] -19.5% | viability increase [3] -3.04% | viability [4] 105% | viability [5] 93.7% | RAM network inhibition [6] 1.9%

CCCN1CCN(CCCNC(=O)Cn2cc3c(n2)CCCC3)CC1
inactive: growth inhibition [1] -3.77% | growth inhibition [2] -2.67% | viability increase [3] -0.96% | viability [4] 101% | viability [5] 91% | inhibition [7] 0.27% | RAM network inhibition [6] 3.05%
